How the values were obtained:
Format in all cases: functional
[1] = system: Botryosphaeria berengeriana; assay: Fungicidal activity against Botryosphaeria berengeriana at 50 ug/ml by growth inhibition method; details: read-out: GI
Method in brief: (§1)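 Mycelial growth inhibition on potato dextrose agar. The panel covered Alternaria solani, Botrytis cinerea, Cercospora arachidicola, C. beticola, Colletotrichum lagenarium, Fusarium oxysporum, Gibberella zeae, Puccinia triticina, Phytophthora infestans, Physalospora piricola, Pellicularia sasakii and Rhizoctonia solani.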

Mycosphaerella arachidis = assay: Fungicidal activity against Mycosphaerella arachidis at 50 ug/ml by growth inhibition method; details: read-out: GI; method in brief: as §1
Tobacco mosaic virus [2] = assay: In vitro antiviral activity against Tobacco mosaic virus (TMV) infected tobacco leaves at 100 ug/ml
Cercospora beticola = assay: Fungicidal activity against Cercospora beticola at 50 ug/ml by growth inhibition method; details: read-out: GI; method in brief: as §1
Colletotrichum lagenaria = assay: Fungicidal activity against Colletotrichum lagenaria at 50 ug/ml by growth inhibition method; details: read-out: GI; method in brief: as §1
Thanatephorus cucumeris = assay: Fungicidal activity against Thanatephorus cucumeris at 50 ug/ml by growth inhibition method; details: read-out: GI; method in brief: as §1
Fusarium graminearum = assay: Fungicidal activity against Fusarium graminearum at 50 ug/ml by growth inhibition method; details: read-out: GI; method in brief: as §1
Rhizoctonia solani = assay: Fungicidal activity against Rhizoctonia solani at 50 ug/ml by growth inhibition method; details: read-out: GI; method in brief: as §1
Phytophthora infestans = assay: Fungicidal activity against Phytophthora infestans at 50 ug/ml by growth inhibition method; details: read-out: GI; method in brief: as §1
Tobacco mosaic virus [3] = assay: In vitro antiviral activity against Tobacco mosaic virus (TMV) infected tobacco leaves at 500 ug/ml
Puccinia triticina = assay: Fungicidal activity against Puccinia triticina at 50 ug/ml by growth inhibition method; details: read-out: GI; method in brief: as §1
Alternaria solani = assay: Fungicidal activity against Alternaria solani at 50 ug/ml by growth inhibition method; details: read-out: GI; method in brief: as §1

SMILES: Cc1ccc(N(C(=O)c2nnsc2C)C(C(=O)NC2CCCCC2)c2ccc(O)cc2)cc1F (stereo not drawn)
- inhibition of growth at 50 µg/mL [1]: 0%
- inhibition of growth at 50 µg/mL (Mycosphaerella arachidis): 45%
- inhibition at 100 µg/mL (Tobacco mosaic virus [2]): 9%
- inhibition of growth at 50 µg/mL (Cercospora beticola): 25%
- inhibition of growth at 50 µg/mL (Colletotrichum lagenaria): 36%
- inhibition of growth at 50 µg/mL (Thanatephorus cucumeris): 0%
- inhibition of growth at 50 µg/mL (Fusarium graminearum): 14%
- inhibition of growth at 50 µg/mL (Rhizoctonia solani): 22%
- inhibition of growth at 50 µg/mL (Phytophthora infestans): 25%
- inhibition at 500 µg/mL (Tobacco mosaic virus [3]): 34%
- inhibition of growth at 50 µg/mL (Puccinia triticina): 0%
- inhibition of growth at 50 µg/mL (Alternaria solani): 13%

SMILES: Cc1cccc(C(C(=O)NC(C)C)N(C(=O)c2nnsc2C)c2ccc(C)c(F)c2)c1 (stereo not drawn)
- inhibition of growth at 50 µg/mL [1]: 0%
- inhibition of growth at 50 µg/mL (Mycosphaerella arachidis): 9%
- inhibition at 100 µg/mL (Tobacco mosaic virus [2]): 14%
- inhibition of growth at 50 µg/mL (Cercospora beticola): 25%
- inhibition of growth at 50 µg/mL (Colletotrichum lagenaria): 0%
- inhibition of growth at 50 µg/mL (Thanatephorus cucumeris): 0%
- inhibition of growth at 50 µg/mL (Fusarium graminearum): 0%
- inhibition of growth at 50 µg/mL (Rhizoctonia solani): 0%
- inhibition of growth at 50 µg/mL (Phytophthora infestans): 13%
- inhibition at 500 µg/mL (Tobacco mosaic virus [3]): 35%
- inhibition of growth at 50 µg/mL (Puccinia triticina): 0%
- inhibition of growth at 50 µg/mL (Alternaria solani): 0%

SMILES: Cc1ccc(N(C(=O)c2nnsc2C)C(C(=O)NC(C)C)c2ccccc2C)cc1F (stereo not drawn)
- inhibition of growth at 50 µg/mL [1]: 0%
- inhibition of growth at 50 µg/mL (Mycosphaerella arachidis): 36%
- inhibition at 100 µg/mL (Tobacco mosaic virus [2]): 36%
- inhibition of growth at 50 µg/mL (Cercospora beticola): 0%
- inhibition of growth at 50 µg/mL (Colletotrichum lagenaria): 50%
- inhibition of growth at 50 µg/mL (Thanatephorus cucumeris): 0%
- inhibition of growth at 50 µg/mL (Fusarium graminearum): 27%
- inhibition of growth at 50 µg/mL (Rhizoctonia solani): 22%
- inhibition of growth at 50 µg/mL (Phytophthora infestans): 31%
- inhibition at 500 µg/mL (Tobacco mosaic virus [3]): 55%
- inhibition of growth at 50 µg/mL (Puccinia triticina): 0%
- inhibition of growth at 50 µg/mL (Alternaria solani): 56%

SMILES: Cc1ccc(N(C(=O)c2nnsc2C)C(C(=O)NC(C)C)c2cccc(O)c2)cc1F (stereo not drawn)
- inhibition of growth at 50 µg/mL [1]: 0%
- inhibition of growth at 50 µg/mL (Mycosphaerella arachidis): 0%
- inhibition at 100 µg/mL (Tobacco mosaic virus [2]): 4%
- inhibition of growth at 50 µg/mL (Cercospora beticola): 11%
- inhibition of growth at 50 µg/mL (Colletotrichum lagenaria): 14%
- inhibition of growth at 50 µg/mL (Thanatephorus cucumeris): 0%
- inhibition of growth at 50 µg/mL (Fusarium graminearum): 0%
- inhibition of growth at 50 µg/mL (Rhizoctonia solani): 2%
- inhibition of growth at 50 µg/mL (Phytophthora infestans): 38%
- inhibition at 500 µg/mL (Tobacco mosaic virus [3]): 20%
- inhibition of growth at 50 µg/mL (Puccinia triticina): 0%
- inhibition of growth at 50 µg/mL (Alternaria solani): 0%

SMILES: Cc1ccc(N(C(=O)c2nnsc2C)C(C(=O)NC(C)C)c2ccccc2O)cc1F (stereo not drawn)
- inhibition of growth at 50 µg/mL [1]: 19%
- inhibition of growth at 50 µg/mL (Mycosphaerella arachidis): 0%
- inhibition at 100 µg/mL (Tobacco mosaic virus [2]): 27%
- inhibition of growth at 50 µg/mL (Cercospora beticola): 0%
- inhibition of growth at 50 µg/mL (Colletotrichum lagenaria): 50%
- inhibition of growth at 50 µg/mL (Thanatephorus cucumeris): 41%
- inhibition of growth at 50 µg/mL (Fusarium graminearum): 50%
- inhibition of growth at 50 µg/mL (Rhizoctonia solani): 26%
- inhibition of growth at 50 µg/mL (Phytophthora infestans): 0%
- inhibition at 500 µg/mL (Tobacco mosaic virus [3]): 56%
- inhibition of growth at 50 µg/mL (Puccinia triticina): 0%
- inhibition of growth at 50 µg/mL (Alternaria solani): 0%

SMILES: Cc1ccc(N(C(=O)c2nnsc2C)C(C(=O)NC2CCCCC2)c2ccccc2)cc1F (stereo not drawn)
- inhibition of growth at 50 µg/mL [1]: 69%
- inhibition of growth at 50 µg/mL (Mycosphaerella arachidis): 18%
- inhibition at 100 µg/mL (Tobacco mosaic virus [2]): 51%
- inhibition of growth at 50 µg/mL (Cercospora beticola): 0%
- inhibition of growth at 50 µg/mL (Colletotrichum lagenaria): 0%
- inhibition of growth at 50 µg/mL (Thanatephorus cucumeris): 65%
- inhibition of growth at 50 µg/mL (Fusarium graminearum): 27%
- inhibition of growth at 50 µg/mL (Rhizoctonia solani): 0%
- inhibition of growth at 50 µg/mL (Phytophthora infestans): 38%
- inhibition at 500 µg/mL (Tobacco mosaic virus [3]): 71%
- inhibition of growth at 50 µg/mL (Puccinia triticina): 0%
- inhibition of growth at 50 µg/mL (Alternaria solani): 25%

SMILES: Cc1ccc(N(C(=O)c2nnsc2C)C(C(=O)NC2CCCCC2)c2ccc([N+](=O)[O-])cc2)cc1F (stereo not drawn)
- inhibition of growth at 50 µg/mL [1]: 0%
- inhibition of growth at 50 µg/mL (Mycosphaerella arachidis): 45%
- inhibition at 100 µg/mL (Tobacco mosaic virus [2]): 8%
- inhibition of growth at 50 µg/mL (Cercospora beticola): 25%
- inhibition of growth at 50 µg/mL (Colletotrichum lagenaria): 14%
- inhibition of growth at 50 µg/mL (Thanatephorus cucumeris): 0%
- inhibition of growth at 50 µg/mL (Fusarium graminearum): 0%
- inhibition of growth at 50 µg/mL (Rhizoctonia solani): 2%
- inhibition of growth at 50 µg/mL (Phytophthora infestans): 50%
- inhibition at 500 µg/mL (Tobacco mosaic virus [3]): 70%
- inhibition of growth at 50 µg/mL (Puccinia triticina): 0%
- inhibition of growth at 50 µg/mL (Alternaria solani): 0%

SMILES: Cc1ccc(N(C(=O)c2nnsc2C)C(C(=O)NC2CCCCC2)c2cccc([N+](=O)[O-])c2)cc1F (stereo not drawn)
- inhibition of growth at 50 µg/mL [1]: 0%
- inhibition of growth at 50 µg/mL (Mycosphaerella arachidis): 0%
- inhibition at 100 µg/mL (Tobacco mosaic virus [2]): 9%
- inhibition of growth at 50 µg/mL (Cercospora beticola): 25%
- inhibition of growth at 50 µg/mL (Colletotrichum lagenaria): 0%
- inhibition of growth at 50 µg/mL (Thanatephorus cucumeris): 0%
- inhibition of growth at 50 µg/mL (Fusarium graminearum): 0%
- inhibition of growth at 50 µg/mL (Rhizoctonia solani): 4%
- inhibition of growth at 50 µg/mL (Phytophthora infestans): 44%
- inhibition at 500 µg/mL (Tobacco mosaic virus [3]): 57%
- inhibition of growth at 50 µg/mL (Puccinia triticina): 0%
- inhibition of growth at 50 µg/mL (Alternaria solani): 0%

SMILES: Cc1ccc(N(C(=O)c2nnsc2C)C(C(=O)NC2CCCCC2)c2ccccc2[N+](=O)[O-])cc1F (stereo not drawn)
- inhibition of growth at 50 µg/mL [1]: 12%
- inhibition of growth at 50 µg/mL (Mycosphaerella arachidis): 27%
- inhibition at 100 µg/mL (Tobacco mosaic virus [2]): 5%
- inhibition of growth at 50 µg/mL (Cercospora beticola): 25%
- inhibition of growth at 50 µg/mL (Colletotrichum lagenaria): 0%
- inhibition of growth at 50 µg/mL (Thanatephorus cucumeris): 0%
- inhibition of growth at 50 µg/mL (Fusarium graminearum): 0%
- inhibition of growth at 50 µg/mL (Rhizoctonia solani): 9%
- inhibition of growth at 50 µg/mL (Phytophthora infestans): 50%
- inhibition at 500 µg/mL (Tobacco mosaic virus [3]): 11%
- inhibition of growth at 50 µg/mL (Puccinia triticina): 0%
- inhibition of growth at 50 µg/mL (Alternaria solani): 0%

From ChEMBL document CHEMBL3044755, “5-Methyl-1,2,3-thiadiazoles synthesized via ugi reaction and their fungicidal and antiviral activities” (J Agric Food Chem, 2010)
